Measured values taken from ChEMBL document CHEMBL2331403, “Discovery and optimization of a novel series of potent mutant B-Raf(V600E) selective kinase inhibitors” (J Med Chem, 2013).

Experiments:
[1] = Oral bioavailability in Han Wistar rat at 10 mg/kg; assay type: ADME, organism-based; details: in vivo
Method in brief: (§1)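 Rat PK study: oral dose 10 mg/kg in 0.1% HPMC; intravenous dose 3 mg/kg in 40% DMA/40% TEG/20% saline. Half-life taken from the iv arm; F not determined where no oral dose was given.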

[2] = Volume of distribution at steady state in Han Wistar rat at 10 mg/kg, po and 3 mg/kg, iv; assay type: ADME, organism-based; details: in vivo, read-out: Vdss; method in brief: as §1
[3] = tested on: Plasma; experiment: Fraction unbound in human plasma by LC-MS/MS analysis; assay type: ADME, cell-free
[4] = tested on: Plasma; experiment: Drug uptake in plasma of po dosed nude mouse xenografted with human A375 cells after 2 hrs; assay type: ADME, organism-based, A-375; details: in vivo
Method in brief: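 A375 xenograft mice given a single oral dose; tumors and plasma harvested 2 h later. Tumor pERK measured by Western blot with equal protein loading, normalized to total ERK, and expressed as percent reduction in pERK.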

bioavailability [1] | Vd [2] | Cp(f) [3] | Drug uptake [4] | Structure (SMILES)
31% | 4.9 L/kg | 9.4% |  | COCCNC(C)c1ccc(Nc2ncc3cc(-c4ccncc4)ccc3n2)cc1 (configuration not stated)
 |  | 1.5% |  | COCCC(=O)N[C@H](C)c1ccc(Nc2ncc3cc(-c4ccncc4)ccc3n2)cc1
 |  | < 1% |  | COCCC(=O)N[C@@H](C)c1ccc(Nc2ncc3cc(-c4ccncc4)ccc3n2)cc1
 |  | 5% |  | CC(=O)NC(C)c1ccc(Nc2ncc3cc(-c4ccncc4)ccc3n2)cc1 (configuration not stated)
100% | 0.8 L/kg | 6% | Dose-dependent effect | CC(=O)N[C@H](C)c1ccc(Nc2ncc3cc(-c4ccncc4)ccc3n2)cc1
 |  | 1.4% |  | C[C@@H](NC(=O)[C@H]1CCCN1)c1ccc(Nc2ncc3cc(-c4ccncc4)ccc3n2)cc1
 |  | < 1% |  | CC(=O)N[C@H](C)c1ccc(Nc2ncc3cc(-c4ccncc4)cc(Cl)c3n2)cc1
 |  | 1.9% |  | CC(=O)N[C@H](C)c1ccc(Nc2ncc3cc(-c4ccncc4)c(C)cc3n2)cc1
 |  | < 1% |  | CC(=O)N[C@H](C)c1ccc(Nc2ncc3cc(-c4ccncc4)cc(C)c3n2)cc1

Continued, molecule first:

Structure (SMILES) | bioavailability [1] | Vd [2] | Cp(f) [3] | Drug uptake [4]
COCCC(=O)N(C)c1ccc(Nc2ncc3cc(-c4ccncc4)ccc3n2)cc1 | 60% | 0.7 L/kg |  | 
COCCN(C)c1ccc(Nc2ncc3cc(-c4ccncc4)ccc3n2)cc1 |  |  | < 1% | 
C[C@@H](NC(=O)[C@H]1CCCCN1)c1ccc(Nc2ncc3cc(-c4ccncc4)ccc3n2)cc1 | 28% | 13 L/kg | 5.1% | 
C[C@@H](NC(=O)[C@H]1CCCCN1CCO)c1ccc(Nc2ncc3cc(-c4ccncc4)ccc3n2)cc1 |  |  | 3.4% | 
C[C@@H](NC(=O)[C@H]1CCCNC1)c1ccc(Nc2ncc3cc(-c4ccncc4)ccc3n2)cc1 |  |  | 1.7% | 
C[C@@H](NC(=O)C1CCNCC1)c1ccc(Nc2ncc3cc(-c4ccncc4)ccc3n2)cc1 |  |  | 3.4% | 
C[C@@H](NC1=CC(=O)CCC1)c1ccc(Nc2ncc3cc(-c4ccncc4)ccc3n2)cc1 | 17% | 0.67 L/kg | 1.3% | 
C[C@@H](NC1=CC(=O)NCC1)c1ccc(Nc2ncc3cc(-c4ccncc4)ccc3n2)cc1 |  |  | 2.3% | 
C[C@@H](NC1=CC(=O)CNC1)c1ccc(Nc2ncc3cc(-c4ccncc4)ccc3n2)cc1 |  | 7.9 L/kg | 3.6% | 
COc1cc2nc(Nc3ccc([C@@H](C)NC(C)=O)cc3)ncc2cc1-c1ccncc1 |  | 0.67 L/kg |  | 
CC(=O)N[C@H](C)c1ccc(Nc2ncc3cc(-c4ccncc4)c(Cl)cc3n2)cc1 |  |  | < 1% | 
C[C@@H](NC(=O)C1CCCCN1C)c1ccc(Nc2ncc3cc(-c4ccncc4)ccc3n2)cc1 (mixture of isomers) |  |  | 3.8% | 
